Test results taken from ChEMBL document CHEMBL1914423, “New imidazo[2,1-b]thiazole derivatives: synthesis, in vitro anticancer evaluation, and in silico studies” (Eur J Med Chem, 2011).

tested on: MCF7; assay: Anticancer activity against human MCF7 cells assessed as cell growth at 10^-5 M after 48 hrs by SRB assay; assay type: functional; conditions: MCF7, 48 h, read-out: Activity
Summary of the method: (§1)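 NCI-60 single-dose screen at one concentration. Cells grown in RPMI 1640 with 5% FBS and 2 mM L-glutamine, plated at 5000–40,000 cells/well, and pre-incubated 24 h at 37 °C in 5% CO2 before DMSO-dissolved drug was added. Cells fixed with TCA, SRB-stained, absorbance read at 515 nm. Percent growth calculated against time-zero and untreated control plates.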

SMILES	growth at 10 µM [%]
O=C(NCCNc1nccc(-c2c(-c3cccc(O)c3)nc3sccn23)n1)c1ccccc1O	37

tested on: CCRF-CEM; assay: Anticancer activity against human CCRF-CEM cells assessed as cell growth at 10^-5 M after 48 hrs by SRB assay; assay type: functional; conditions: read-out: Activity; summary of the method: as §1

SMILES	growth at 10 µM [%]
O=C(NCCNc1nccc(-c2c(-c3cccc(O)c3)nc3sccn23)n1)c1ccccc1O	18.9

tested on: U-251; assay: Anticancer activity against human U251 cells assessed as cell growth at 10^-5 M after 48 hrs by SRB assay; assay type: functional; conditions: U-251, 48 h, read-out: Activity
Summary of the method: (§2)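 NCI-60 single-dose screen: cells in RPMI 1640 with 5% FBS and 2 mM L-glutamine, plated at 5000–40,000 cells/well by doubling time, and preincubated 24 h at 37 °C. Compound given at one concentration from DMSO stock. Cells TCA-fixed and SRB-stained, absorbance at 515 nm. Percent growth relative to time-zero and untreated controls; inhibition % = 100 − growth %.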

SMILES	growth at 10 µM [%]
O=C(NCCNc1nccc(-c2c(-c3cccc(O)c3)nc3sccn23)n1)c1ccccc1O	61.6

tested on: Malme-3M; assay: Anticancer activity against human MALME-3M cells assessed as cell growth at 10^-5 M after 48 hrs by SRB assay; assay type: functional; conditions: read-out: Activity; summary of the method: as §1

SMILES	growth at 10 µM [%]
O=C(NCCNc1nccc(-c2c(-c3cccc(O)c3)nc3sccn23)n1)c1ccccc1O	14.6

tested on: ACHN; assay: Anticancer activity against human ACHN cells assessed as cell growth at 10^-5 M after 48 hrs by SRB assay; assay type: functional; conditions: read-out: Activity; summary of the method: as §1

SMILES	growth at 10 µM [%]
O=C(NCCNc1nccc(-c2c(-c3cccc(O)c3)nc3sccn23)n1)c1ccccc1O	46.1

tested on: EKVX; assay: Anticancer activity against human EKVX cells assessed as cell growth at 10^-5 M after 48 hrs by SRB assay; assay type: functional; conditions: read-out: Activity; summary of the method: as §1

SMILES	growth at 10 µM [%]
O=C(NCCNc1nccc(-c2c(-c3cccc(O)c3)nc3sccn23)n1)c1ccccc1O	66.8

tested on: BT-549; assay: Anticancer activity against human BT549 cells assessed as cell growth at 10^-5 M after 48 hrs by SRB assay; assay type: functional; conditions: BT-549, 48 h, read-out: Activity; summary of the method: as §1

SMILES	growth at 10 µM [%]
O=C(NCCNc1nccc(-c2c(-c3cccc(O)c3)nc3sccn23)n1)c1ccccc1O	45.7

tested on: A498; assay: Anticancer activity against human A498 cells assessed as cell growth at 10^-5 M after 48 hrs by SRB assay; assay type: functional; conditions: A498, 48 h, read-out: Activity; summary of the method: as §1

SMILES	growth at 10 µM [%]
O=C(NCCNc1nccc(-c2c(-c3cccc(O)c3)nc3sccn23)n1)c1ccccc1O	104

tested on: NCI-H522; assay: Anticancer activity against human NCI-H522 cells assessed as cell growth at 10^-5 M after 48 hrs by SRB assay; assay type: functional; conditions: NCI-H522, 48 h, read-out: Activity

SMILES	growth at 10 µM [%]
O=C(NCCNc1nccc(-c2c(-c3cccc(O)c3)nc3sccn23)n1)c1ccccc1O	29

tested on: 786-0; assay: Anticancer activity against human 786-0 cells assessed as cell growth at 10^-5 M after 48 hrs by SRB assay; assay type: functional; conditions: 786-0, 48 h, read-out: Activity; summary of the method: as §1

SMILES	growth at 10 µM [%]
O=C(NCCNc1nccc(-c2c(-c3cccc(O)c3)nc3sccn23)n1)c1ccccc1O	64.6

tested on: NCI-H226; assay: Anticancer activity against human NCI-H226 cells assessed as cell growth at 10^-5 M after 48 hrs by SRB assay; assay type: functional; conditions: NCI-H226, 48 h, read-out: Activity

SMILES	growth at 10 µM [%]
O=C(NCCNc1nccc(-c2c(-c3cccc(O)c3)nc3sccn23)n1)c1ccccc1O	80.5

tested on: SK-MEL-2; assay: Anticancer activity against human SK-MEL-2 cells assessed as cell growth at 10^-5 M after 48 hrs by SRB assay; assay type: functional; conditions: SK-MEL-2, 48 h, read-out: Activity

SMILES	growth at 10 µM [%]
O=C(NCCNc1nccc(-c2c(-c3cccc(O)c3)nc3sccn23)n1)c1ccccc1O	13.9

tested on: SF-268; assay: Anticancer activity against human SF268 cells assessed as cell growth at 10^-5 M after 48 hrs by SRB assay; assay type: functional; conditions: SF-268, 48 h, read-out: Activity

SMILES	growth at 10 µM [%]
O=C(NCCNc1nccc(-c2c(-c3cccc(O)c3)nc3sccn23)n1)c1ccccc1O	62.5

tested on: RPMI-8226; assay: Anticancer activity against human RPMI8226 cells assessed as cell growth at 10^-5 M after 48 hrs by SRB assay; assay type: functional; conditions: RPMI-8226, 48 h, read-out: Activity

SMILES	growth at 10 µM [%]
O=C(NCCNc1nccc(-c2c(-c3cccc(O)c3)nc3sccn23)n1)c1ccccc1O	11.6

tested on: MDA-MB-231; assay: Anticancer activity against human MDA-MB-231 cells assessed as cell growth at 10^-5 M after 48 hrs by SRB assay; assay type: functional; conditions: MDA-MB-231, 48 h, read-out: Activity; summary of the method: as §1

SMILES	growth at 10 µM [%]
O=C(NCCNc1nccc(-c2c(-c3cccc(O)c3)nc3sccn23)n1)c1ccccc1O	48.4

tested on: SF-539; assay: Anticancer activity against human SF539 cells assessed as cell growth at 10^-5 M after 48 hrs by SRB assay; assay type: functional; conditions: SF-539, 48 h, read-out: Activity

SMILES	growth at 10 µM [%]
O=C(NCCNc1nccc(-c2c(-c3cccc(O)c3)nc3sccn23)n1)c1ccccc1O	61.9

tested on: OVCAR-8; assay: Anticancer activity against human OVCAR8 cells assessed as cell growth at 10^-5 M after 48 hrs by SRB assay; assay type: functional; conditions: OVCAR-8, 48 h, read-out: Activity

SMILES	growth at 10 µM [%]
O=C(NCCNc1nccc(-c2c(-c3cccc(O)c3)nc3sccn23)n1)c1ccccc1O	41.3

tested on: OVCAR-5; assay: Anticancer activity against human OVCAR5 cells assessed as cell growth at 10^-5 M after 48 hrs by SRB assay; assay type: functional; conditions: OVCAR-5, 48 h, read-out: Activity

SMILES	growth at 10 µM [%]
O=C(NCCNc1nccc(-c2c(-c3cccc(O)c3)nc3sccn23)n1)c1ccccc1O	88.7

tested on: HOP-92; assay: Anticancer activity against human HOP92 cells assessed as cell growth at 10^-5 M after 48 hrs by SRB assay; assay type: functional; conditions: HOP-92, 48 h, read-out: Activity; summary of the method: as §1

SMILES	growth at 10 µM [%]
O=C(NCCNc1nccc(-c2c(-c3cccc(O)c3)nc3sccn23)n1)c1ccccc1O	59.9

tested on: UO-31; assay: Anticancer activity against human UO31 cells assessed as cell growth at 10^-5 M after 48 hrs by SRB assay; assay type: functional; conditions: UO-31, 48 h, read-out: Activity; summary of the method: as §2

SMILES	growth at 10 µM [%]
O=C(NCCNc1nccc(-c2c(-c3cccc(O)c3)nc3sccn23)n1)c1ccccc1O	34.6

tested on: NCI-H322M; assay: Anticancer activity against human NCI-H322M cells assessed as cell growth at 10^-5 M after 48 hrs by SRB assay; assay type: functional; conditions: read-out: Activity

SMILES	growth at 10 µM [%]
O=C(NCCNc1nccc(-c2c(-c3cccc(O)c3)nc3sccn23)n1)c1ccccc1O	72.3

tested on: OVCAR-3; assay: Anticancer activity against human OVCAR3 cells assessed as cell growth at 10^-5 M after 48 hrs by SRB assay; assay type: functional; conditions: OVCAR-3, 48 h, read-out: Activity

SMILES	growth at 10 µM [%]
O=C(NCCNc1nccc(-c2c(-c3cccc(O)c3)nc3sccn23)n1)c1ccccc1O	60.2

tested on: KM12; assay: Anticancer activity against human KM12 cells assessed as cell growth at 10^-5 M after 48 hrs by SRB assay; assay type: functional; conditions: KM12, 48 h, read-out: Activity; summary of the method: as §1

SMILES	growth at 10 µM [%]
O=C(NCCNc1nccc(-c2c(-c3cccc(O)c3)nc3sccn23)n1)c1ccccc1O	46.7

tested on: SNB-75; assay: Anticancer activity against human SNB75 cells assessed as cell growth at 10^-5 M after 48 hrs by SRB assay; assay type: functional; conditions: SNB-75, 48 h, read-out: Activity; summary of the method: as §2

SMILES	growth at 10 µM [%]
O=C(NCCNc1nccc(-c2c(-c3cccc(O)c3)nc3sccn23)n1)c1ccccc1O	40.6

tested on: DU-145; assay: Anticancer activity against human DU145 cells assessed as cell growth at 10^-5 M after 48 hrs by SRB assay; assay type: functional; conditions: DU-145, 48 h, read-out: Activity; summary of the method: as §1

SMILES	growth at 10 µM [%]
O=C(NCCNc1nccc(-c2c(-c3cccc(O)c3)nc3sccn23)n1)c1ccccc1O	67.2

tested on: LOX IMVI; assay: Anticancer activity against human LOXIMVI cells assessed as cell growth at 10^-5 M after 48 hrs by SRB assay; assay type: functional; conditions: read-out: Activity; summary of the method: as §1

SMILES	growth at 10 µM [%]
O=C(NCCNc1nccc(-c2c(-c3cccc(O)c3)nc3sccn23)n1)c1ccccc1O	33.5

tested on: HOP-62; assay: Anticancer activity against human HOP62 cells assessed as cell growth at 10^-5 M after 48 hrs by SRB assay; assay type: functional; conditions: HOP-62, 48 h, read-out: Activity; summary of the method: as §1

SMILES	growth at 10 µM [%]
O=C(NCCNc1nccc(-c2c(-c3cccc(O)c3)nc3sccn23)n1)c1ccccc1O	114

tested on: T47D; assay: Anticancer activity against human T47D cells assessed as cell growth at 10^-5 M after 48 hrs by SRB assay; assay type: functional; conditions: read-out: Activity; summary of the method: as §2

SMILES	growth at 10 µM [%]
O=C(NCCNc1nccc(-c2c(-c3cccc(O)c3)nc3sccn23)n1)c1ccccc1O	61.8

tested on: HCT-116; assay: Anticancer activity against human HCT116 cells assessed as cell growth at 10^-5 M after 48 hrs by SRB assay; assay type: functional; conditions: HCT-116, 48 h, read-out: Activity; summary of the method: as §1

SMILES	growth at 10 µM [%]
O=C(NCCNc1nccc(-c2c(-c3cccc(O)c3)nc3sccn23)n1)c1ccccc1O	25.9

tested on: HT-29; assay: Anticancer activity against human HT-29 cells assessed as cell growth at 10^-5 M after 48 hrs by SRB assay; assay type: functional; conditions: HT-29, 48 h, read-out: Activity; summary of the method: as §1

SMILES	growth at 10 µM [%]
O=C(NCCNc1nccc(-c2c(-c3cccc(O)c3)nc3sccn23)n1)c1ccccc1O	49.2

tested on: NCI-H23; assay: Anticancer activity against human NCI-H23 cells assessed as cell growth at 10^-5 M after 48 hrs by SRB assay; assay type: functional; conditions: NCI-H23, 48 h, read-out: Activity

SMILES	growth at 10 µM [%]
O=C(NCCNc1nccc(-c2c(-c3cccc(O)c3)nc3sccn23)n1)c1ccccc1O	57.4

tested on: HCT-15; assay: Anticancer activity against human HCT15 cells assessed as cell growth at 10^-5 M after 48 hrs by SRB assay; assay type: functional; conditions: HCT-15, 48 h, read-out: Activity; summary of the method: as §1

SMILES	growth at 10 µM [%]
O=C(NCCNc1nccc(-c2c(-c3cccc(O)c3)nc3sccn23)n1)c1ccccc1O	54.5

tested on: SK-OV-3; assay: Anticancer activity against human SKOV3 cells assessed as cell growth at 10^-5 M after 48 hrs by SRB assay; assay type: functional; conditions: SK-OV-3, 48 h, read-out: Activity

SMILES	growth at 10 µM [%]
O=C(NCCNc1nccc(-c2c(-c3cccc(O)c3)nc3sccn23)n1)c1ccccc1O	60.5
